Test results: ChEMBL document CHEMBL5247673, “Discovery of Small Molecules Targeting the Frameshifting Element RNA in SARS-CoV-2 Viral Genome” (ACS Med Chem Lett, 2023)
The source made the active and inactive calls. The calls are words filed in the database; no cut-off is given here.

System: MCF7
Assay: Inhibition of programmed -1 ribosomal frameshifting in human MCF7 cells harboring pCherryGFP-Inframe-noFSE plasmid assessed as inhibition of GFP expression incubated for 30 mins by fluorescence microscopic analysis
Format: functional, cell-based
Settings: not given
In short: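 MCF-7 cells were treated with compound at various concentrations and transfected with an mCherry–FSE–GFP reporter: WT, a stop-codon negative control, or an in-frame no-FSE plasmid. GFP expression was the read-out, compared with a DMSO (0 μM) control. Data are mean ± SD of three independent experiments.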

| SMILES | inhibition |
| --- | --- |
| COc1ccc(-c2nc(NCCN3CCOCC3)c3ccccc3n2)cc1 | inactive |

System: Reticulocyte
Assay: Binding affinity to wild-type SARS-CoV-2 frameshift element RNA pseudoknot sequence transfected with Renilla/Firefly luciferase in rabbit reticulocyte lysate assessed as frameshifting by measuring ratio of renilla/firefly luminescence by dual-luciferase reporter assay
Format: subcellular
Settings: Severe acute respiratory syndrome coronavirus 2
In short: (§1)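 In vitro frameshifting reporter with the SARS-CoV-2 or RSV pseudoknot placed between Renilla (0 frame) and firefly (−1 frame) luciferases. Frameshifting was the luminescence ratio. Frameshifting and translation were normalized to WT plus DMSO. Controls were a 5′ stop codon, a 3′ stop codon and a same-frame construct. Data are mean ± SD, n = 3.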

| SMILES | Ratio |
| --- | --- |
| COc1ccc(-c2nc(NCCN3CCOCC3)c3ccccc3n2)cc1 | 0.99 |
| COc1ccc(-c2nc(NCCN3CCOCC3)c3cc(OC)ccc3n2)cc1 | 0.98 |
| CCOC(=O)c1ccccc1NC(=O)N1CCCN(Cc2csc(C)n2)CC1 | 1.02 |
| CCNCC1CCN(c2c(F)cc3c(=O)c(C(=O)O)cn(CC)c3c2F)C1 (stereo not drawn) [MERAFLOXACIN] | 0.21 |

System: Severe acute respiratory syndrome coronavirus 2
Assay: Binding affinity to SARS-CoV-2 frameshift element RNA assessed as thermal stability by measuring change in melting temperature of RNA by circular dichroism analysis
Settings: not given
In short: (§2)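 FSE RNA thermal melt with compound at 150 or 500 μM. Tm was taken from first-derivative melting curves and reported as ΔTm.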

| SMILES | ΔTm [°C] |
| --- | --- |
| CCOC(=O)c1ccccc1NC(=O)N1CCCN(Cc2csc(C)n2)CC1 | 2.2 |
| CCNCC1CCN(c2c(F)cc3c(=O)c(C(=O)O)cn(CC)c3c2F)C1 (stereo not drawn) [MERAFLOXACIN] | -3.7 |

System: Severe acute respiratory syndrome coronavirus 2
Assay: Binding affinity to 5'-CY5-labelled SARS-CoV-2 frameshift element RNA by SPR analysis
Settings: not given
In short: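 Single-concentration SPR at 100 μM compound over immobilized FSE RNA, with the lead compound as positive control.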

| SMILES | Activity |
| --- | --- |
| COc1ccc(-c2nc(NCCN3CCOCC3)c3cc(-c4cn[nH]c4)ccc3n2)cc1 | Active |
| COc1ccc(-c2nc(NCCN3CCOCC3)c3cc(-c4ccc(S(N)(=O)=O)cc4)ccc3n2)cc1 | Active |
| COc1ccc(-c2nc(NCCN3CCOCC3)c3cc(OC)c(OC)cc3n2)cc1 | Active |
| COc1ccc(-c2nc(NCCN3CCOCC3)c3cc(-c4ccc(N5CCOCC5)c(C)c4)ccc3n2)cc1 | Active |
| O=[N+]([O-])c1ccc(-c2nc(NCCN3CCOCC3)c3ccccc3n2)cc1 | inactive |
| CC#CCOc1ccc(-c2nc(NCCN3CCOCC3)c3ccccc3n2)cc1 | inactive |
| COc1cccc(-c2nc(NCCN3CCOCC3)c3ccccc3n2)c1 | inactive |
| CCN(CCN1CCOCC1)c1nc(-c2ccc(OC)cc2)nc2ccccc12 | Active |
| COc1ccc(-c2nc(NCCN3CCOCC3)c3ccccc3n2)cc1 | Active |
| COc1ccc(-c2nc(NCCN3CCOCC3)c3ccc(-c4ccc(S(N)(=O)=O)cc4)cc3n2)cc1 | inactive |
| COc1ccc(-c2nc(N3CC(N4CCOCC4)C3)c3ccccc3n2)cc1 | Active |
| COc1ccc(-c2nc(NCCN3CCOCC3)c3cc(OC)ccc3n2)cc1 | Active |

System: Severe acute respiratory syndrome coronavirus 2
Assay: Binding affinity to SARS-CoV-2 frameshift element RNA assessed as thermal stability by measuring change in melting temperature of RNA at 500 uM by circular dichroism analysis
Settings: not given
In short: as §2

| SMILES | ΔTm [°C] |
| --- | --- |
| COc1ccc(-c2nc(NCCN3CCOCC3)c3ccccc3n2)cc1 | -4.5 |

System: Reticulocyte
Assay: Binding affinity to wild-type Rous sarcoma virus frameshift element RNA pseudoknot sequence transfected with Renilla/Firefly luciferase in rabbit reticulocyte lysate assessed as translation by measuring ratio of renilla luminescence by dual-luciferase reporter assay
Format: subcellular
Settings: not given
In short: as §1

| SMILES | Ratio |
| --- | --- |
| COc1ccc(-c2nc(NCCN3CCOCC3)c3ccccc3n2)cc1 | 0.77 |
| COc1ccc(-c2nc(NCCN3CCOCC3)c3cc(OC)ccc3n2)cc1 | 0.82 |
| CCOC(=O)c1ccccc1NC(=O)N1CCCN(Cc2csc(C)n2)CC1 | 0.96 |
| CCNCC1CCN(c2c(F)cc3c(=O)c(C(=O)O)cn(CC)c3c2F)C1 (stereo not drawn) [MERAFLOXACIN] | 0.7 |

System: Reticulocyte
Assay: Binding affinity to wild-type Rous sarcoma virus frameshift element RNA pseudoknot sequence transfected with Renilla/Firefly luciferase in rabbit reticulocyte lysate assessed as reduction in frameshifting by dual-luciferase reporter assay relative to control
Format: subcellular
Parameters: scale not given: the % may be the effect or the level left
Settings: not given
In short: as §1

| SMILES | Activity [%] |
| --- | --- |
| CCNCC1CCN(c2c(F)cc3c(=O)c(C(=O)O)cn(CC)c3c2F)C1 (stereo not drawn) [MERAFLOXACIN] | 41 |

System: Severe acute respiratory syndrome coronavirus 2
Assay: Binding affinity to 5'-Cy5-labelled SARS-CoV-2 frameshift element RNA at 10 uM by microarray-based fluorescence analysis
Settings: not given

| SMILES | Activity |
| --- | --- |
| COc1ccc(-c2nc(NCCN3CCOCC3)c3ccccc3n2)cc1 | Active |

Biological target: not listed separately
Assay: Binding affinity to 5'-biotin-labelled SARS-CoV-2 frameshift element RNA assessed as dissociation constant by SPR analysis
Parameters: species or system Severe acute respiratory syndrome coronavirus 2
Settings: not given
In short: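 5′-Biotin FSE RNA was captured on a streptavidin-coated SPR surface. Compound was injected at 15.6–1000 μM, and KD came from steady-state fitting to a 1:1 Langmuir model. Stoichiometry was estimated from Rmax and the molecular ratio.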

| SMILES | Kd [µM] |
| --- | --- |
| COc1ccc(-c2nc(NCCN3CCOCC3)c3ccccc3n2)cc1 | 147 |
| COc1ccc(-c2nc(NCCN3CCOCC3)c3cc(OC)ccc3n2)cc1 | 60 |

System: MCF7
Assay: Cytotoxicity against human MCF7 cells assessed as reduction in cell viability upto 100 uM measured after 48 hrs by Cell-titer Glo luminescent assay
Format: toxicity, cell-based
Settings: mcf7, 48 h
In short: (§3)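 MCF-7 cell viability after 48 h compound exposure.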

| SMILES | Activity |
| --- | --- |
| CCNCC1CCN(c2c(F)cc3c(=O)c(C(=O)O)cn(CC)c3c2F)C1 (stereo not drawn) [MERAFLOXACIN] | Non-Toxic |

Biological target: not listed separately
Assay: Binding affinity to 5'-CY5-labelled SARS-CoV-2 frameshift element RNA assessed as dissociation constant by MST analysis
Parameters: species or system Severe acute respiratory syndrome coronavirus 2
Settings: not given
In short: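 MST titration of the compound (4.9–500 μM) into 5′-Cy5-labelled FSE RNA. KD was fitted from T-jump values.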

| SMILES | Kd [µM] |
| --- | --- |
| COc1ccc(-c2nc(NCCN3CCOCC3)c3ccccc3n2)cc1 | 139 |

System: Severe acute respiratory syndrome coronavirus 2
Assay: Binding affinity to 5'-CY5-labelled SARS-CoV-2 frameshift element RNA by MST analysis
Settings: not given
In short: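 Single-concentration MST screen against 5′-Cy5-labelled FSE RNA at 100 μM compound. A hit required an MST shift greater than 3SD of the DMSO signal, with the lead compound as positive control.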

| SMILES | Activity |
| --- | --- |
| COc1ccc(-c2nc(NCCN3CCOCC3)c3cc(-c4cn[nH]c4)ccc3n2)cc1 | inactive |
| COc1ccc(-c2nc(NCCN3CCOCC3)c3cc(-c4ccc(S(N)(=O)=O)cc4)ccc3n2)cc1 | inactive |
| COc1ccc(-c2nc(NCCN3CCOCC3)c3cc(OC)c(OC)cc3n2)cc1 | Active |
| COc1ccc(-c2nc(NCCN3CCOCC3)c3cc(-c4ccc(N5CCOCC5)c(C)c4)ccc3n2)cc1 | inactive |
| O=[N+]([O-])c1ccc(-c2nc(NCCN3CCOCC3)c3ccccc3n2)cc1 | inactive |
| CC#CCOc1ccc(-c2nc(NCCN3CCOCC3)c3ccccc3n2)cc1 | inactive |
| COc1cccc(-c2nc(NCCN3CCOCC3)c3ccccc3n2)c1 | inactive |
| CCN(CCN1CCOCC1)c1nc(-c2ccc(OC)cc2)nc2ccccc12 | inactive |
| COc1ccc(-c2nc(NCCN3CCOCC3)c3ccccc3n2)cc1 | Active |
| COc1ccc(-c2nc(NCCN3CCOCC3)c3ccc(-c4ccc(S(N)(=O)=O)cc4)cc3n2)cc1 | inactive |
| COc1ccc(-c2nc(N3CC(N4CCOCC4)C3)c3ccccc3n2)cc1 | inactive |
| COc1ccc(-c2nc(NCCN3CCOCC3)c3cc(OC)ccc3n2)cc1 | Active |
| CCOC(=O)c1ccccc1NC(=O)N1CCCN(Cc2csc(C)n2)CC1 | Active |
| CCNCC1CCN(c2c(F)cc3c(=O)c(C(=O)O)cn(CC)c3c2F)C1 (stereo not drawn) [MERAFLOXACIN] | Active |

System: Severe acute respiratory syndrome coronavirus 2
Assay: Binding affinity to SARS-CoV-2 frameshift element RNA assessed as thermal stability by measuring change in melting temperature of RNA at 150 uM by circular dichroism analysis
Settings: not given
In short: as §2

| SMILES | ΔTm [°C] |
| --- | --- |
| COc1ccc(-c2nc(NCCN3CCOCC3)c3ccccc3n2)cc1 | -2.5 |

System: Reticulocyte
Assay: Binding affinity to wild-type SARS-CoV-2 frameshift element RNA pseudoknot sequence transfected with Renilla/Firefly luciferase in rabbit reticulocyte lysate assessed as translation by measuring ratio of renilla luminescence by dual-luciferase reporter assay
Format: subcellular
Settings: Severe acute respiratory syndrome coronavirus 2
In short: as §1

| SMILES | Ratio |
| --- | --- |
| COc1ccc(-c2nc(NCCN3CCOCC3)c3ccccc3n2)cc1 | 1.35 |
| COc1ccc(-c2nc(NCCN3CCOCC3)c3cc(OC)ccc3n2)cc1 | 0.98 |
| CCOC(=O)c1ccccc1NC(=O)N1CCCN(Cc2csc(C)n2)CC1 | 1.01 |
| CCNCC1CCN(c2c(F)cc3c(=O)c(C(=O)O)cn(CC)c3c2F)C1 (stereo not drawn) [MERAFLOXACIN] | 0.9 |

System: not listed separately
Assay: Cytotoxicity against human MCF7 cells assessed as cell viability at 50 uM measured after 48 hrs by Cell-titer Glo luminescent assay relative to control
Format: toxicity, cell-based
Settings: read-out: Activity
In short: as §3

| SMILES | viability at 48 h, 50 µM [%] |
| --- | --- |
| COc1ccc(-c2nc(NCCN3CCOCC3)c3ccccc3n2)cc1 | 91.6 |
| COc1ccc(-c2nc(NCCN3CCOCC3)c3cc(OC)ccc3n2)cc1 | 95.6 |

System: Severe acute respiratory syndrome coronavirus 2
Assay: Binding affinity to SARS-CoV-2 frameshift element RNA at 150 uM by water ligand observed gradient spectroscopic analysis
Settings: not given
In short: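 WaterLOGSY NMR of 150 μM compound, alone and with 5 μM unlabelled FSE RNA. N-methyl-L-valine served as internal non-binding control, and a phase inversion of ligand peaks was read as binding.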

| SMILES | Activity |
| --- | --- |
| COc1ccc(-c2nc(NCCN3CCOCC3)c3ccccc3n2)cc1 | Active |

System: Reticulocyte
Assay: Binding affinity to wild-type SARS-CoV-2 frameshift element RNA pseudoknot sequence transfected with Renilla/Firefly luciferase in rabbit reticulocyte lysate assessed as reduction in frameshifting by dual-luciferase reporter assay relative to control
Format: subcellular
Parameters: scale not given: the % may be the effect or the level left
Settings: Severe acute respiratory syndrome coronavirus 2
In short: as §1

| SMILES | Activity [%] |
| --- | --- |
| CCNCC1CCN(c2c(F)cc3c(=O)c(C(=O)O)cn(CC)c3c2F)C1 (stereo not drawn) [MERAFLOXACIN] | 79 |

System: Reticulocyte
Assay: Binding affinity to wild-type Rous sarcoma virus frameshift element RNA pseudoknot sequence transfected with Renilla/Firefly luciferase in rabbit reticulocyte lysate assessed as inhibition of translation by dual-luciferase reporter assay relative to control
Format: subcellular
Settings: concentration not given here
In short: as §1

| SMILES | inhibition [%] |
| --- | --- |
| CCNCC1CCN(c2c(F)cc3c(=O)c(C(=O)O)cn(CC)c3c2F)C1 (stereo not drawn) [MERAFLOXACIN] | 30 |

System: Reticulocyte
Assay: Binding affinity to wild-type Rous sarcoma virus frameshift element RNA pseudoknot sequence transfected with Renilla/Firefly luciferase in rabbit reticulocyte lysate assessed as frameshifting by measuring ratio of renilla/firefly luminescence by dual-luciferase reporter assay
Format: subcellular
Settings: not given
In short: as §1

| SMILES | Ratio |
| --- | --- |
| COc1ccc(-c2nc(NCCN3CCOCC3)c3ccccc3n2)cc1 | 1.21 |
| COc1ccc(-c2nc(NCCN3CCOCC3)c3cc(OC)ccc3n2)cc1 | 1.13 |
| CCOC(=O)c1ccccc1NC(=O)N1CCCN(Cc2csc(C)n2)CC1 | 1.13 |
| CCNCC1CCN(c2c(F)cc3c(=O)c(C(=O)O)cn(CC)c3c2F)C1 (stereo not drawn) [MERAFLOXACIN] | 0.59 |
